The source made the active and inactive calls. No cut-off for these calls is given here.
What was measured:
HT-29 = assay: Growth inhibition of human HT-29 cells after 96 hrs by sulforhodamine B assay; assay type: functional, cell-based; conditions: HT-29, 96 h
How it was run: (§1)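 SRB assay with 96 h exposure to a range of concentrations and a DMSO control. Cells were TCA-fixed, SRB-stained and read at 530 nm to give IC50. Cells were kept at 37 °C, 5% CO₂. All other lines were grown in RPMI1640 with 10% FBS, pyruvate, HEPES and P/S.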

OVCAR-3 = assay: Growth inhibition of human OVCAR-3 cells after 96 hrs by sulforhodamine B assay; assay type: functional, cell-based; conditions: OVCAR-3, 96 h; how it was run: as §1
CAKI-1 = assay: Growth inhibition of human Caki1 cells after 96 hrs by sulforhodamine B assay; assay type: functional, cell-based; conditions: CAKI-1, 96 h; how it was run: as §1
SK-MEL-28 = assay: Growth inhibition of human SK-MEL-28 cells after 96 hrs by sulforhodamine B assay; assay type: functional, cell-based; conditions: SK-MEL-28, 96 h; how it was run: as §1
HCT-116 [1] = assay: Growth inhibition of human HCT116 cells after 96 hrs by sulforhodamine B assay; assay type: functional, cell-based; conditions: HCT-116, 96 h; how it was run: as §1
MKN-45 = assay: Growth inhibition of human MKN45 cells after 96 hrs by sulforhodamine B assay; assay type: functional, cell-based; conditions: MKN-45, 96 h; how it was run: as §1
PC-3 = assay: Growth inhibition of human PC3 cells after 96 hrs by sulforhodamine B assay; assay type: functional, cell-based; conditions: PC-3, 96 h; how it was run: as §1
A549 = assay: Growth inhibition of human A549 cells after 96 hrs by sulforhodamine B assay; assay type: functional, cell-based; conditions: A549, 96 h; how it was run: as §1
HeLa = assay: Growth inhibition of human HeLa cells after 96 hrs by sulforhodamine B assay; assay type: functional, cell-based; how it was run: as §1
U-251 = assay: Growth inhibition of human U251 cells after 96 hrs by sulforhodamine B assay; assay type: functional, cell-based; conditions: U-251, 96 h; how it was run: as §1
HepG2 = assay: Growth inhibition of human HepG2 cells after 96 hrs by sulforhodamine B assay; assay type: functional, cell-based; conditions: HepG2, 96 h; how it was run: as §1
MDA-MB-231 [2] = assay: Growth inhibition of human MDA-MB-231 cells after 96 hrs by sulforhodamine B assay; assay type: functional, cell-based; conditions: MDA-MB-231, 96 h; how it was run: as §1
[3] = Growth inhibition of human UMRC2 cells after 96 hrs by sulforhodamine B assay; assay type: functional, cell-based; conditions: UMRC2, 96 h; how it was run: as §1
PANC-1 = assay: Growth inhibition of human PANC1 cells after 96 hrs by sulforhodamine B assay; assay type: functional, cell-based; conditions: PANC-1, 96 h; how it was run: as §1
MDA-MB-231 [4] = assay: Growth inhibition of human MDA-MB-231 cells at 20 nM after 96 hrs by sulforhodamine B assay relative to control; assay type: functional; conditions: MDA-MB-231, 96 h
MDA-MB-231 [5] = assay: Induction of apoptosis in human MDA-MB-231 cells assessed as decrease of Bcl-2 protein level at 70 nM after 24 to 72 hrs by Western blotting; assay type: functional, cell-based
How it was run: (§2)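 MDA-MB-231 cells were exposed to 70 nM for 24, 48 or 72 h alongside untreated controls. After a PBS wash, cells were lysed in 25 mM Tris-HCl pH 7.5, 300 mM NaCl, 1% Triton X-100 with protease inhibitors. Protein was quantified by BCA, run on SDS-PAGE and transferred to nitrocellulose. Blots were probed for p21WAF1, Bcl-2 and Bad, with β-actin as the loading control.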

MDA-MB-231 [6] = assay: Induction of apoptosis in human MDA-MB-231 cells assessed as DNA fragmentation; assay type: functional, cell-based
MDA-MB-231 [7] = assay: Induction of apoptosis in human MDA-MB-231 cells assessed as increase of p21 WAF1 protein level at 70 nM after 24 to 72 hrs by Western blotting; assay type: functional, cell-based; how it was run: as §2
MDA-MB-231 [8] = assay: Cell cycle arrest in human MDA-MB-231 cells assessed as accumulation at G2/M phase at 0.02 to 0.2 uM after 3 to 12 hrs using propidium iodide staining; assay type: functional, cell-based
HCT-15 = assay: Growth inhibition of human HCT15 cells after 96 hrs by sulforhodamine B assay; assay type: functional, cell-based; conditions: HCT-15, 96 h
How it was run: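 SRB assay with 96 h exposure to a range of concentrations and a DMSO control. Cells were TCA-fixed, SRB-stained and read at 530 nm to give IC50. Cells were kept at 37 °C, 5% CO₂. MDA-MB-231, HCT116, Caki-1, UMRC2 and PANC-1 were grown in DMEM with 10% FBS, HEPES, P/S and glutamine. All other lines were grown in RPMI1640 with 10% FBS, pyruvate, HEPES and P/S.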

HCT-116 [9] = assay: Resistant index, ratio of IC50 for human HCT15 cells to IC50 for human HCT116 cells; assay type: functional
MDA-MB-231 [10] = assay: Induction of apoptosis in human MDA-MB-231 cells assessed as PARP fragmentation; assay type: functional, cell-based
MDA-MB-231 [11] = assay: Growth inhibition of human MDA-MB-231 cells at 5 uM after 96 hrs by sulforhodamine B assay relative to control; assay type: functional; conditions: MDA-MB-231, 96 h
How it was run: (§3)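 MDA-MB-231 cells in DMEM with 10% FBS, 10 mM HEPES, P/S and 2 mM L-glutamine at 37 °C, 5% CO2, were treated in 96-well plates for 96 h, either alone or with a 20 nM co-treatment. They were then TCA-fixed, SRB-stained and read at 530 nm. Results are % growth inhibition versus untreated cells, with 0.5% DMSO as vehicle control, from triplicates in at least two experiments.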

MDA-MB-231 [12] = assay: Growth inhibition of human MDA-MB-231 cells at 3 uM after 96 hrs by sulforhodamine B assay relative to control; assay type: functional; conditions: MDA-MB-231, 96 h; how it was run: as §3
MDA-MB-231 [13] = assay: Growth inhibition of human MDA-MB-231 cells at 0.1 uM after 96 hrs by sulforhodamine B assay relative to control; assay type: functional; conditions: MDA-MB-231, 96 h
MDA-MB-231 [14] = assay: Growth inhibition of human MDA-MB-231 cells at 0.2 uM after 96 hrs by sulforhodamine B assay relative to control; assay type: functional; conditions: MDA-MB-231, 96 h
MDA-MB-231 [15] = assay: Growth inhibition of human MDA-MB-231 cells at 5 nM after 96 hrs by sulforhodamine B assay relative to control; assay type: functional; conditions: MDA-MB-231, 96 h
MDA-MB-231 [16] = assay: Growth inhibition of human MDA-MB-231 cells at 10 nM after 96 hrs by sulforhodamine B assay relative to control; assay type: functional; conditions: MDA-MB-231, 96 h

SMILES	IC50 (HT-29) [nM]	IC50 (OVCAR-3) [nM]	IC50 (CAKI-1) [nM]	IC50 (SK-MEL-28) [nM]	IC50 (HCT-116 [1]) [nM]	IC50 (MKN-45) [nM]	IC50 (PC-3) [nM]	IC50 (A549) [nM]	IC50 (HeLa) [nM]	IC50 (U-251) [nM]	IC50 (HepG2) [nM]	IC50 (MDA-MB-231 [2]) [nM]	IC50 [3] [nM]	IC50 (PANC-1) [nM]	also measured
COc1cc(OC)cc(N2CCN(C(=O)Nc3nc4cc(C)ccc4nc3OC)CC2)c1	48	23	29	47	47	40	63	55	51	31	45	32	39	70	
COc1cc(OC)cc(N2CCN(C(=O)Nc3nc4cc(F)ccc4nc3OC)CC2)c1 [SUPINOXIN]	21	12	11	20	20	20	21	21	21	15	19	12	13	21	inhibition at 0.02 µM (MDA-MB-231 [4]): 14%; Activity (MDA-MB-231 [5]): Active; Activity (MDA-MB-231 [6]): Active; Activity (MDA-MB-231 [7]): Active; Activity (MDA-MB-231 [8]): Active; IC50 (HCT-15): 21 nM; Ratio IC50 (HCT-116 [9]): 0.72; Activity (MDA-MB-231 [10]): Active
O=c1[nH]cc(F)c(=O)[nH]1 [FLUOROURACIL]															inhibition at 5 µM (MDA-MB-231 [11]): 41.6%; inhibition at 3 µM (MDA-MB-231 [12]): 3.3%
COc1cc(OC)cc(N2CCN(C(=O)Nc3nc4c(OC)cccc4nc3OC)CC2)c1	74	44	33	68	60	52	57	64	63	58	57	56	29	42	
COc1cc(OC)cc(N2CCN(C(=O)Nc3nc4c(C)cccc4nc3OC)CC2)c1	55	39	32	64	50	57	57	56	62	54	63	60	30	54	
Nc1ccn([C@@H]2O[C@H](CO)[C@@H](O)C2(F)F)c(=O)n1 [GEMCITABINE]															inhibition at 0.1 µM (MDA-MB-231 [13]): 1%; inhibition at 0.2 µM (MDA-MB-231 [14]): 17.7%
COc1cc(OC)cc(N2CCN(C(=O)Nc3nc4cc(Cl)ccc4nc3OC)CC2)c1	79	42	53	110	68	64	76	73	73	56	63	50	65	98	
COc1cccc2c1C(=O)c1c(O)c3c(c(O)c1C2=O)C[C@@](O)(C(=O)CO)C[C@@H]3O[C@H]1C[C@H](N)[C@H](O)[C@H](C)O1 [DOXORUBICIN]															inhibition at 0.005 µM (MDA-MB-231 [15]): 4.2%; inhibition at 0.01 µM (MDA-MB-231 [16]): 59.2%
CC(=O)O[C@H]1C(=O)[C@@]2(C)[C@H]([C@H](OC(=O)c3ccccc3)[C@]3(O)C[C@H](OC(=O)[C@H](O)[C@@H](NC(=O)c4ccccc4)c4ccccc4)C(C)=C1C3(C)C)[C@]1(OC(C)=O)CO[C@@H]1C[C@@H]2O [PACLITAXEL]					2										IC50 (HCT-15): 140 nM; Ratio IC50 (HCT-116 [9]): 70

Source: ChEMBL document CHEMBL1275358, “Synthesis and anticancer activity of new 1-[(5 or 6-substituted 2-alkoxyquinoxalin-3-yl)aminocarbonyl]-4-(hetero)arylpiperazine derivatives” (Bioorg Med Chem, 2010)
